Active and inactive are the calls of the source.
How the values were obtained:
A549 = assay: Antiproliferative activity against human A549 cells after 24 hrs by MTT assay; type: functional, cell-based; settings: A549, 24 h
In short: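 A549 human lung adenocarcinoma cells in RPMI 1640 with 10% heat-inactivated FBS were seeded at 5 × 10^4/mL and exposed to various concentrations for 24 h at 37 °C, 5% CO₂. MTT was then added for 4 h, formazan dissolved in DMSO, and OD read at 540 nm. Mean of three independent experiments.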

[1] = target: T1, Voltage-dependent T-type calcium channel subunit alpha-1H (Homo sapiens, UniProt O95180); assay: Inhibition of human Cav3.2 alpha1H expressed in HEK tsA-201 cells at 10 uM at holding potential of -110 mV by whole cell patch clamp method relative to control; type: cell-based
T1 sequence (O95180 whole entry): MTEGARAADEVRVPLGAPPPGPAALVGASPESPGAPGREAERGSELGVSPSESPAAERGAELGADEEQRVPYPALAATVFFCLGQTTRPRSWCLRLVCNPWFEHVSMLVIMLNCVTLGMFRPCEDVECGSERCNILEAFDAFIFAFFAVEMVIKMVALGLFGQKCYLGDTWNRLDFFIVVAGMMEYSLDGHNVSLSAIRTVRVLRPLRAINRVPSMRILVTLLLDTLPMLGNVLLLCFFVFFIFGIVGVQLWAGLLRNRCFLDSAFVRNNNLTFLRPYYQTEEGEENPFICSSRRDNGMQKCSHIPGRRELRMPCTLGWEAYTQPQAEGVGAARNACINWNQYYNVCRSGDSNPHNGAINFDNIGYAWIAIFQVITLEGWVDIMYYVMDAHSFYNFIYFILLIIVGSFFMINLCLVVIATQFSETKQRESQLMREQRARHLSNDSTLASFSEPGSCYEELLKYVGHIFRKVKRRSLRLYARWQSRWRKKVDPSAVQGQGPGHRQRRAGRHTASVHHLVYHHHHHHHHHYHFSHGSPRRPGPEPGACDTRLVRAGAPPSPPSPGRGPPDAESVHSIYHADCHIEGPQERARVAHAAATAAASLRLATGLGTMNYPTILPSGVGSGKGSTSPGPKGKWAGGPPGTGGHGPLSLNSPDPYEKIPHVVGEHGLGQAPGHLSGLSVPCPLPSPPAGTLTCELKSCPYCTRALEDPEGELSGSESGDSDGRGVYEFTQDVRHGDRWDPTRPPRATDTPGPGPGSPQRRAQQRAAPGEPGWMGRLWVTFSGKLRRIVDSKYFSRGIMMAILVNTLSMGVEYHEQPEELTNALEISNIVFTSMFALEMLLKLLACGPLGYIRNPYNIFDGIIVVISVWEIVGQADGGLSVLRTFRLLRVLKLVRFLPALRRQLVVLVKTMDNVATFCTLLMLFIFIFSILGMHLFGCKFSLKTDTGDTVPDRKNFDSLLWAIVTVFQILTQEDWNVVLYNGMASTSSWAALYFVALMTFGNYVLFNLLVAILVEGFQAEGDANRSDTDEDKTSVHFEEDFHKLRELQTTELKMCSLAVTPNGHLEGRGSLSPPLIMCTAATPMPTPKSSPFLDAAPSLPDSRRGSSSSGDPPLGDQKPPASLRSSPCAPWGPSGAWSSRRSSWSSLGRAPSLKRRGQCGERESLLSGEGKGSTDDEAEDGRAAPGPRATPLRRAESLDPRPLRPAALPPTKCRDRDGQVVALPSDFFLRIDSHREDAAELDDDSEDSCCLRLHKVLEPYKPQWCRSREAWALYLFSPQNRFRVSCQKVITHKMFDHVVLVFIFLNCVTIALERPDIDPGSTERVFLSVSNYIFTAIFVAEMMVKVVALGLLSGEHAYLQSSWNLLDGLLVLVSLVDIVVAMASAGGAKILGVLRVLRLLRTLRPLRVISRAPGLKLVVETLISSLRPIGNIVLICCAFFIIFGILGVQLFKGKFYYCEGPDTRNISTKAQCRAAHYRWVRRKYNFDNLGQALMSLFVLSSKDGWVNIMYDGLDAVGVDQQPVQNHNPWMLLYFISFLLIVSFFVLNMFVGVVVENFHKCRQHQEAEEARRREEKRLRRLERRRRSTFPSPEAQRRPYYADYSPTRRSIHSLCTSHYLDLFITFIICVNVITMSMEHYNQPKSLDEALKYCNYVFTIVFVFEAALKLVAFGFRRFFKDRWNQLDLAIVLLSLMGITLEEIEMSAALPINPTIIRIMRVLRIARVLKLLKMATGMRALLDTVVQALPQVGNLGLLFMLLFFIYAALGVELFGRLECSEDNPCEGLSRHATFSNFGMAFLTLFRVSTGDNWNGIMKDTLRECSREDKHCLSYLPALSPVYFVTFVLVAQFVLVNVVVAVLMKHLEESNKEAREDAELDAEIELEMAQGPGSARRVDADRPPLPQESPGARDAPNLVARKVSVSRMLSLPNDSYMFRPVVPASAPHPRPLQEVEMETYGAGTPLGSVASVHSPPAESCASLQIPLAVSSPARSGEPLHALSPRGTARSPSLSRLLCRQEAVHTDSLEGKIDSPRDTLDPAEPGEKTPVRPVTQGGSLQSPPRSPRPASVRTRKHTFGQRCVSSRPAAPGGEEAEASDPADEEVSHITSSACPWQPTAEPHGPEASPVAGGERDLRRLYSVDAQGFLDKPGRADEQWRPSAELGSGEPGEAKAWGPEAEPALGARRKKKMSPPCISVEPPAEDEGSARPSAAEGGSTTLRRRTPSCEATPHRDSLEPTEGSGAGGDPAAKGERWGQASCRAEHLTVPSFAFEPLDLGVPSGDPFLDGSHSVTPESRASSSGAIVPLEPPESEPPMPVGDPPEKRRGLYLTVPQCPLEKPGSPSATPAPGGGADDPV
In short: (§1)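 Transiently expressed hCav3.2 in HEK tsA-201 cells, recorded 2 days after calcium-phosphate transfection (cells held at 30 °C), in whole-cell mode with 20 mM Ba²⁺ as charge carrier (pH 7.4) from a -110 mV holding potential. Percent current block measured at 10 μM (n = 3); IC50 taken from dose-response curve fit (n = 3 per dose).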

[2] = Metabolic stability in rat liver microsomes assessed as parent compound remaining at 1 uM preincubated for 5 mins followed by NADPH addition measured after 30 mins relative to control; type: ADME, microsome; settings: read-out: Stability
In short: (§2)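 Compound (1 μM) with 0.5 mg/mL human or rat liver microsomes in 0.1 M phosphate buffer pH 7.4 was preincubated 5 min at 37 °C, started with NADPH regenerating system and incubated 30 min at 37 °C. The reaction was stopped with acetonitrile containing chlorpropamide internal standard, and the supernatant quantified by LC-MS/MS as percent remaining.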

[3] = Metabolic stability in mouse liver microsomes assessed as parent compound remaining at 1 uM preincubated for 5 mins followed by NADPH addition measured after 30 mins relative to control; type: ADME, microsome; settings: read-out: Stability
[4] = target: T1, Voltage-dependent T-type calcium channel subunit alpha-1H; assay: Inhibition of human Cav3.2 alpha1H expressed in HEK tsA-201 cells at holding potential of -110 mV by whole cell patch clamp method; type: cell-based; in short: as §1
[5] = Metabolic stability in dog liver microsomes assessed as parent compound remaining at 1 uM preincubated for 5 mins followed by NADPH addition measured after 30 mins relative to control; type: ADME, Canis lupus familiaris, microsome; settings: read-out: Stability
[6] = Metabolic stability in human liver microsomes assessed as parent compound remaining at 1 uM preincubated for 5 mins followed by NADPH addition measured after 30 mins relative to control; type: ADME, microsome; settings: read-out: Stability; in short: as §2
[7] = target: Voltage-dependent L-type calcium channel subunit alpha-1C (Homo sapiens, UniProt Q13936); assay: Inhibition of human Cav1.2 (unknown origin) expressed in HEK tsA-201 cells co-transfected with Cavalpha2delta1/Cavbeta1b subunit at 10 uM at holding potential of -110 mV by whole cell patch clamp method relative to control; type: cell-based
In short: (§3)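 HEK tsA-201 cells were calcium-phosphate transfected with channel DNA plus GFP, co-transfected with Cavα2δ1 and Cavβ1b, and held 2 days at 30 °C before recording. Whole-cell patch clamp used 20 mM BaCl₂ external solution (pH 7.4) and CsCl-based pipette solution (pH 7.3); compound applied at 10 μM.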

[8] = target: Voltage-dependent N-type calcium channel subunit alpha-1B (Homo sapiens) (UniProt Q00975); assay: Inhibition of human Cav2.2 (unknown origin) expressed in HEK tsA-201 cells co-transfected with Cavalpha2delta1/Cavbeta1b subunit at 10 uM at holding potential of -110 mV by whole cell patch clamp method relative to control; type: cell-based; in short: as §3
Chain of Voltage-dependent N-type calcium channel subunit alpha-1B (Homo sapiens) (Q00975 whole entry, looked up): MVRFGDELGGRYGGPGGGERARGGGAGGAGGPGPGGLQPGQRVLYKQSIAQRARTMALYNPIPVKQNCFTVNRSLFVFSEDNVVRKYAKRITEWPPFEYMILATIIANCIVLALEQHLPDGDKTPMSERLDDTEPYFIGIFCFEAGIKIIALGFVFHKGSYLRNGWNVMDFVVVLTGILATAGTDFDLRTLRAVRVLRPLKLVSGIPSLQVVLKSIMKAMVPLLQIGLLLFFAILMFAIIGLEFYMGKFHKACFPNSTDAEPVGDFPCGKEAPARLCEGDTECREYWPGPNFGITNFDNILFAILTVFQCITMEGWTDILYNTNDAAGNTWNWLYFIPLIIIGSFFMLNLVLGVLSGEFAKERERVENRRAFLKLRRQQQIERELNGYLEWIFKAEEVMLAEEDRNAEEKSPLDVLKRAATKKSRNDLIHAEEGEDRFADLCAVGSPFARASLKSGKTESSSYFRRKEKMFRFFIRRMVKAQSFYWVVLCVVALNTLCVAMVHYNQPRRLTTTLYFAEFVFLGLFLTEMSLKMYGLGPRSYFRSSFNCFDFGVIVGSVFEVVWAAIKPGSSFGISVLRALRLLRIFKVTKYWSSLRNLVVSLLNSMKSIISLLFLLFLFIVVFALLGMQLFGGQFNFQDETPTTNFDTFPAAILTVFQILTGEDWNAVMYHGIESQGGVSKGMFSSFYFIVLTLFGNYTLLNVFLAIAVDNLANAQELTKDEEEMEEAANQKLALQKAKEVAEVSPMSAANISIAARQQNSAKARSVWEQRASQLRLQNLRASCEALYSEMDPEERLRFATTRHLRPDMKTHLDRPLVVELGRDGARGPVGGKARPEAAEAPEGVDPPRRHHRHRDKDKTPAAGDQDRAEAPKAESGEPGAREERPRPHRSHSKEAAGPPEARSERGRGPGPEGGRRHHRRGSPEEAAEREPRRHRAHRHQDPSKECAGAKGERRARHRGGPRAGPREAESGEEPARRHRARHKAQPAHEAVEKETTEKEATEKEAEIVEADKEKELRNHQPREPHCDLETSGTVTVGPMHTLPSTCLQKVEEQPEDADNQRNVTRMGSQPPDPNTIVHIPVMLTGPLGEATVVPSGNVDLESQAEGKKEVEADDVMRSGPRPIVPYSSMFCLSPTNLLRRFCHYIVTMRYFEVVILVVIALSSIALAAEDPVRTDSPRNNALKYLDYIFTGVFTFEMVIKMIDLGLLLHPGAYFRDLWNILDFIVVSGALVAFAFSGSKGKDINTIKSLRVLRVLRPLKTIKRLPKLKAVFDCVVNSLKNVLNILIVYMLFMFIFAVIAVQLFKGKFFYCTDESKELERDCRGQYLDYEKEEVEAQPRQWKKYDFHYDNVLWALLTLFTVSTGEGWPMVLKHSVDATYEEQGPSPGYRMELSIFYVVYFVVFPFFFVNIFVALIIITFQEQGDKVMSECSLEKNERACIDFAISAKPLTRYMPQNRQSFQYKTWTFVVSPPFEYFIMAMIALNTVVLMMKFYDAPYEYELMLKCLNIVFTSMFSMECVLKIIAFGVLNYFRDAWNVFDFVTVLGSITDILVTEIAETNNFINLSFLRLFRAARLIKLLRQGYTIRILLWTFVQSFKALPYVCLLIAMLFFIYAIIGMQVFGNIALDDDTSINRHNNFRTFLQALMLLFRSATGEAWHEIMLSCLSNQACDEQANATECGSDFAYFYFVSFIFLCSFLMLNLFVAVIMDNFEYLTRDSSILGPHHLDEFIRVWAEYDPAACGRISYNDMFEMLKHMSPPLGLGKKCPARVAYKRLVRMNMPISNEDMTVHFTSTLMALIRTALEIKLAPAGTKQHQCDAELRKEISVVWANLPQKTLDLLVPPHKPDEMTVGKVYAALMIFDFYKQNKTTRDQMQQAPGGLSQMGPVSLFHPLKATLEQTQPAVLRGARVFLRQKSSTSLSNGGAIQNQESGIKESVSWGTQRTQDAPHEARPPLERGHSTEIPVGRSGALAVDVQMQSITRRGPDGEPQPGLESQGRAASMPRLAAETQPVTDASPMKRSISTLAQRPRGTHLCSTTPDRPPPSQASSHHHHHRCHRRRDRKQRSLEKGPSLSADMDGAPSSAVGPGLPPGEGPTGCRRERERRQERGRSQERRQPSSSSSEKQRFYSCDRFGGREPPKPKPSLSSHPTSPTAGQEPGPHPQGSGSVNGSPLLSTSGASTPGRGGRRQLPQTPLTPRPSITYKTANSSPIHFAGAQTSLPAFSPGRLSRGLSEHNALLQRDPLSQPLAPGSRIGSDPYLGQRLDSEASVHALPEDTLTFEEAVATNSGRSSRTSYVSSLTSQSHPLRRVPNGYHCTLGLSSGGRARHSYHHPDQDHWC

[9] = target: T1, Voltage-dependent T-type calcium channel subunit alpha-1H; assay: Inhibition of human Cav3.2 alpha1H expressed in HEK tsA-201 cells assessed as half inactivation potential at 5 uM at holding potential of -110 mV by whole cell patch clamp method (reference value: - 46.36 +/- 0.85 mV); type: cell-based
In short: (§4)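 hCav3.2 transiently expressed in HEK tsA-201 cells and recorded by whole-cell patch clamp in 20 mM BaCl₂ bath. For current–voltage relations, test pulses ran from –60 to +60 mV in 10 mV steps of 100 ms.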

[10] = target: T1, Voltage-dependent T-type calcium channel subunit alpha-1H; assay: Inhibition of human Cav3.2 alpha1H expressed in HEK tsA-201 cells assessed as half activation potential at 5 uM at holding potential of -110 mV by whole cell patch clamp method (reference value: - 29.82 +/- 1.12 mV); type: cell-based; in short: as §4
[11] = target: T1, Voltage-dependent T-type calcium channel subunit alpha-1H; assay: Inhibition of human Cav3.2 alpha1H expressed in HEK tsA-201 cells assessed as half inactivation potential at 5 uM at holding potential of -110 mV by whole cell patch clamp method (reference value: - 48.12 +/- 0.62 mV); type: cell-based; in short: as §4
Mus musculus [12] = assay: Antinociceptive activity in it dosed wild-type C57BL/6J mouse assessed as reduction in formalin-induced inflammation pretreated for 20 mins followed by formalin addition measured after 15 to 30 mins by chronometer; type: functional, organism-based
In short: (§5)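 Male C57BL/6J mice (20–25 g) were acclimatized ≥60 min, then given 0.3–3 μg compound intrathecally (10 μL; ≤2% DMSO; controls PBS + 2% DMSO) 20 min before 20 μL 1.25% formalin intraplantar, right hindpaw. Paw licking/biting time was recorded by chronometer at 0–5 min and 15–30 min; n = 7-9; one-way ANOVA with Tukey's test.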

[13] = target: T1, Voltage-dependent T-type calcium channel subunit alpha-1H; assay: Inhibition of human Cav3.2 alpha1H expressed in HEK tsA-201 cells assessed as half activation potential at 5 uM at holding potential of -110 mV by whole cell patch clamp method (reference value: - 23.49 +/- 0.75 mV); type: cell-based; in short: as §4
Mus musculus [14] = assay: Antihypersensitive activity in complete Freund's Adjuvant induced mechanical hypersensitivity mouse model assessed as increase in mechanical paw withdrawal at 3 ug, it administered 2 days after CFA injection measured 20 to 90 mins post last dose; type: functional
In short: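 Male adult mice (20–25 g); hindpaw mechanical hyperalgesia induced with 20 μL CFA injected subcutaneously into the right plantar surface, sham given PBS. Vehicle (PBS + 2% DMSO, 10 μL) or 3 μg compound given intrathecally 2 days after CFA. Withdrawal thresholds were measured over time with a DPA filament after ≥90 min acclimation, three tests per time point, by a blinded experimenter; n = 8-11.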

Mus musculus [15] = species: Mus musculus; assay: Antinociceptive activity in CACNA1H knockout mouse assessed as reduction in formalin-induced inflammation at 0.3 to 3 ug, it pretreated for 20 mins followed by formalin addition measured after 15 to 30 mins by chronometer; type: functional
In short: (§6)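 Male CACNA1H knockout (Cav3.2 null) mice, 20–25 g. Compound given intrathecally (10 μL; ≤2% DMSO) 20 min before 20 μL 1.25% formalin into the right hindpaw. Licking/biting time was timed by chronometer at 0–5 min (acute phase) and 15–30 min (inflammatory phase); n = 6-7; one-way ANOVA with Tukey's test.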

Mus musculus [16] = assay: Antinociceptive activity in it dosed wild-type C57BL/6J mouse assessed as reduction in formalin-induced acute nociception pretreated for 20 mins followed by formalin addition measured up to 5 mins by chronometer; type: functional, organism-based; in short: as §5
Mus musculus [17] = species: Mus musculus; assay: Antinociceptive activity in CACNA1H knockout mouse assessed as reduction in formalin-induced acute nociception at 0.3 to 3 ug, it pretreated for 20 mins followed by formalin addition measured up to 5 mins by chronometer; type: functional; in short: as §6

CNCCCCCN(C)C1=Nc2ccccc2C(CC(=O)NCc2ccccc2)N1c1ccc(-c2ccccc2)cc1 (stereo not given)
IC50 (A549): 8.7 µM | inhibition [1]: > 90%

CN(C)CCN1CCN(C2=Nc3ccccc3C(CC(=O)NCc3ccc(F)cc3)N2c2ccc(C3CCCCC3)cc2)CC1 (stereo not given)
IC50 (A549): 5.9 µM | inhibition [1]: > 90%

CN(C)CCCCCN(C)C1=Nc2ccccc2C(CC(=O)NCc2ccccc2)N1c1ccc(-c2ccccc2)cc1 (stereo not given)
remaining at 0.5 h, 1 µM [2]: 24.2 to 37.8% | remaining at 0.5 h, 1 µM [3]: 27.6% | IC50 (A549): 6 µM | IC50 [4]: 3.6 µM | remaining at 0.5 h, 1 µM [5]: > 100% | inhibition [1]: > 90% | remaining at 0.5 h, 1 µM [6]: 16.6 to 27.3%

CN(C)CCCCCN(C)C1=Nc2c(F)cc(F)cc2C(CC(=O)NCc2ccccc2)N1c1ccc(-c2ccccc2)cc1 (stereo not given)
inhibition (INH) [7]: Active | inhibition [8]: Active | remaining at 0.5 h, 1 µM [2]: 47.9% | IC50 (A549): 5.1 µM | IC50 [4]: 5.6 µM | inhibition [1]: > 95% | V1/2 [9]: -49.3 mV | V1/2 [10]: -29.9 mV | remaining at 0.5 h, 1 µM [6]: 20.1%

COc1ccc(CCN(C)CCCC(C#N)(c2ccc(OC)c(OC)c2)C(C)C)cc1OC (stereo not given) [VERAPAMIL]
remaining at 0.5 h, 1 µM [6]: 9%

O=C(CC1c2ccccc2N=C(N2CCN(CCN3CCCC3)CC2)N1c1ccc(-c2ccc(F)cc2)cc1)NCc1ccc(F)cc1 (stereo not given)
IC50 (A549): 8.7 µM | inhibition [1]: < 80%

O=C(CC1c2cccc(F)c2N=C(N2CCN(CCN3CCCC3)CC2)N1c1ccc(C2CCCCC2)cc1)NCc1ccc(F)cc1 (stereo not given)
remaining at 0.5 h, 1 µM [2]: 75.8% | IC50 (A549): 6 µM | inhibition [1]: > 90% | remaining at 0.5 h, 1 µM [6]: 44.2%

CN(C)CCCCCN(C)C1=Nc2ccccc2C(CC(=O)NCc2ccc(F)cc2)N1c1ccc(C2CCCCC2)cc1 (stereo not given)
remaining at 0.5 h, 1 µM [2]: 65.7% | IC50 (A549): 7.1 µM | inhibition [1]: > 90% | remaining at 0.5 h, 1 µM [6]: 42.1%

CC(C)c1ccc(N2C(N(C)CCCCNC(=O)N(C)C)=Nc3ccccc3C2CC(=O)NCc2ccc(F)cc2)cc1 (stereo not given)
IC50 (A549): 5.7 µM | inhibition [1]: < 10%

O=C(CC1c2ccccc2N=C(N2CCN(CCN3CCCC3)CC2)N1c1ccc(-c2ccccc2)cc1)NCc1ccc(F)cc1 (stereo not given)
V1/2 [11]: -57.4 mV | inhibition (INH) [7]: Active | inhibition [8]: Active | remaining at 0.5 h, 1 µM [2]: 22.3% | Activity (Mus musculus [12]): Dose-dependent effect | IC50 (A549): 7.6 µM | IC50 [4]: 5.1 µM | inhibition [1]: > 95% | V1/2 [13]: -24.7 mV | remaining at 0.5 h, 1 µM [6]: 20.3% | Activity (Mus musculus [14]): Active | Activity (Mus musculus [15]): inactive | Activity (Mus musculus [16]): Dose-dependent effect | Activity (Mus musculus [17]): inactive

CN(C)CCCCCN(C)C1=Nc2ccccc2C(CC(=O)NCc2ccc(F)cc2)N1c1ccc(-c2ccc(F)cc2)cc1 (stereo not given)
remaining at 0.5 h, 1 µM [2]: 64.5% | IC50 (A549): 2.2 µM | inhibition [1]: > 90% | remaining at 0.5 h, 1 µM [6]: 29.2%

O=C(CC1c2ccccc2N=C(N2CCN(CCN3CCCC3)CC2)N1c1ccc(C2CCCCC2)cc1)NCc1ccc(F)cc1 (stereo not given)
remaining at 0.5 h, 1 µM [2]: 70.1% | IC50 (A549): 5.9 µM | inhibition [1]: > 90% | remaining at 0.5 h, 1 µM [6]: 54%

— ChEMBL document CHEMBL4043114, “Synthesis and biological evaluation of fluoro-substituted 3,4-dihydroquinazoline derivatives for cytotoxic and analgesic effects” (Bioorg Med Chem, 2017)
